# Reference: ChEMBL document CHEMBL3779876, “Synthesis and biological evaluation of novel 2,3-dihydrochromeno[3,4-d]imidazol-4(1H)-one derivatives as potent anticancer cell proliferation and migration agents” (Eur J Med Chem, 2016)
# pIC50: −log10 of the molar value. Calls of active or inactive are those of the source. No cut-off for these calls is given here.
# Legend:
# [1] = Growth inhibition of human U87MG cells assessed as cell viability after 72 hrs by MTT assay; format: functional, cell-based, U-87MG ATCC; settings: U-87 MG
# Summary of the method: (§1)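 Cells were grown in DMEM or RPMI with 10% FBS and 1% penicillin/streptomycin at 37 °C, 5% CO2. They were seeded at 2000–3000 cells, rested 24 h, then exposed to a range of concentrations for 72 h. MTT (5 mg/mL stock) was added for 2–4 h at 37 °C and formazan dissolved in DMSO. A570 was read and IC50 calculated; triplicate wells, three separate experiments.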
# [2] = Growth inhibition of human PC3 cells assessed as cell viability after 72 hrs by MTT assay; format: functional, cell-based; settings: PC-3, 72 h; summary of the method: as §1
# [3] = Growth inhibition of human HCT116 cells assessed as cell viability after 72 hrs by MTT assay; format: functional, cell-based; settings: HCT-116, 72 h; summary of the method: as §1
# [4] = Cell cycle arrest in human SW620 cells assessed as accumulation at G0/G1 phase at 0.625 uM after 24 hrs by propidium iodide staining based flow cytometry (reference value: 38.47%); format: functional; settings: SW-620
# [5] = system: HCT-116; experiment: Inhibition of colony formation in human HCT116 cells at 0.3125 to 2.5 uM after 20 days by crystal violet staining based microscopic analysis; format: functional, cell-based
# Summary of the method: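 HCT116 cells were plated at 500 per well, left overnight at 37 °C, then treated with fresh compound-containing medium. Colonies were washed with cold PBS, fixed in 4% paraformaldehyde and stained with 0.5% crystal violet for 15 min. Colonies over 50 cells were counted by microscope and expressed as % of control; three independent experiments.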
# [6] = system: HCT-116; experiment: Antitumor activity against human HCT116 cells xenografted in ip dosed Balb/c athymic nude mouse assessed as tumor growth inhibition administered once in 2 days for 24 days measured every 2 days during compound treatment; format: functional, organism-based
# Summary of the method: (§2)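 Female BALB/c athymic nude mice, 7 weeks old, received 1×10^7 HCT116 cells s.c. in the right flank. After one week, at about 100 mm³ mean tumour volume, mice were randomised to three groups of 8. Groups got vehicle, 40 or 80 mg/kg i.p. once every two days for 24 days. Tumour size and body weight were measured every two days. Volume = L×W²×0.5; inhibition was taken from mean volume change versus vehicle.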
# [7] = Cell cycle arrest in human SW620 cells assessed as accumulation at G2/M phase at 1.25 uM after 24 hrs by propidium iodide staining based flow cytometry (reference value: 22.88%); format: functional; settings: SW-620
# [8] = Cell cycle arrest in human SW620 cells assessed as accumulation at S phase at 5 uM after 24 hrs by propidium iodide staining based flow cytometry (reference value: 38.65%); format: functional; settings: SW-620
# [9] = Cell cycle arrest in human SW620 cells assessed as accumulation at S phase at 2.5 uM after 24 hrs by propidium iodide staining based flow cytometry (reference value: 38.65%); format: functional; settings: SW-620
# [10] = system: SW-620; experiment: Induction of apoptosis in human SW620 cells assessed as late apoptotic cells at 0.3125 uM after 24 hrs by Annexin V-FITC/propidium iodide staining based flow cytometry (reference value: 1.02%); format: functional
# [11] = Cell cycle arrest in human SW620 cells assessed as accumulation at G0/G1 phase at 2.5 uM after 24 hrs by propidium iodide staining based flow cytometry (reference value: 38.47%); format: functional; settings: SW-620
# [12] = Cell cycle arrest in human SW620 cells assessed as accumulation at G0/G1 phase after 24 hrs by propidium iodide staining based flow cytometry; format: functional; settings: SW-620
# [13] = system: SW-620; experiment: Induction of apoptosis in human SW620 cells assessed as early apoptotic cells at 0.625 uM after 24 hrs by Annexin V-FITC/propidium iodide staining based flow cytometry (reference value: 2.81%); format: functional
# [14] = Cell cycle arrest in human SW620 cells assessed as accumulation at S phase at 0.3125 uM after 24 hrs by propidium iodide staining based flow cytometry (reference value: 38.65%); format: functional; settings: SW-620
# [15] = system: SW-620; experiment: Induction of apoptosis in human SW620 cells assessed as early apoptotic cells at 2.5 uM after 24 hrs by Annexin V-FITC/propidium iodide staining based flow cytometry (reference value: 2.81%); format: functional
# [16] = Cell cycle arrest in human SW620 cells assessed as accumulation at G0/G1 phase at 0.3125 uM after 24 hrs by propidium iodide staining based flow cytometry (reference value: 38.47%); format: functional; settings: SW-620
# [17] = system: MCF7; experiment: Inhibition of cell migration in human MCF7 cells at 5 uM after 24 hrs by wound healing assay; format: functional, cell-based
# Summary of the method: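 MCF-7 monolayers at 80–90% confluence were scratched with a sterile pipette tip. Fresh medium with 10% FBS and compound was added. Wounds were photographed at 0, 12 and 24 h at 37 °C.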
# [18] = Cell cycle arrest in human SW620 cells assessed as accumulation at G0/G1 phase at 5 uM after 24 hrs by propidium iodide staining based flow cytometry (reference value: 38.47%); format: functional; settings: SW-620
# [19] = system: SW-620; experiment: Induction of apoptosis in human SW620 cells after 24 hrs by Annexin V-FITC/propidium iodide staining based flow cytometry; format: functional, cell-based
# [20] = Growth inhibition of human SW620 cells assessed as cell viability after 72 hrs by MTT assay; format: functional, cell-based; settings: SW-620, 72 h; summary of the method: as §1
# [21] = Cell cycle arrest in human SW620 cells assessed as accumulation at G2/M phase at 0.625 uM after 24 hrs by propidium iodide staining based flow cytometry (reference value: 22.88%); format: functional; settings: SW-620
# [22] = system: SW-620; experiment: Induction of apoptosis in human SW620 cells assessed as early apoptotic cells at 5 uM after 24 hrs by Annexin V-FITC/propidium iodide staining based flow cytometry (reference value: 2.81%); format: functional
# [23] = system: SW-620; experiment: Induction of apoptosis in human SW620 cells assessed as late apoptotic cells at 0.625 uM after 24 hrs by Annexin V-FITC/propidium iodide staining based flow cytometry (reference value: 1.02%); format: functional
# [24] = Cell cycle arrest in human SW620 cells assessed as accumulation at S phase at 1.25 uM after 24 hrs by propidium iodide staining based flow cytometry (reference value: 38.65%); format: functional; settings: SW-620
# [25] = system: SW-620; experiment: Induction of apoptosis in human SW620 cells assessed as late apoptotic cells at 2.5 uM after 24 hrs by Annexin V-FITC/propidium iodide staining based flow cytometry (reference value: 1.02%); format: functional
# [26] = system: Mus musculus; experiment: Toxicity in Balb/c athymic nude mouse xenografted with human HCT116 cells assessed as body weight loss at 40 to 80 mg/kg, ip once in 2 days for 24 days measured every 2 days during compound treatment; format: organism-based, HCT-116; settings: in vivo; summary of the method: as §2
# [27] = system: SW-620; experiment: Induction of apoptosis in human SW620 cells assessed as late apoptotic cells at 1.25 uM after 24 hrs by Annexin V-FITC/propidium iodide staining based flow cytometry (reference value: 1.02%); format: functional
# [28] = Cell cycle arrest in human SW620 cells assessed as accumulation at G2/M phase at 5 uM after 24 hrs by propidium iodide staining based flow cytometry (reference value: 22.88%); format: functional; settings: SW-620
# [29] = Cell cycle arrest in human SW620 cells assessed as accumulation at G0/G1 phase at 1.25 uM after 24 hrs by propidium iodide staining based flow cytometry (reference value: 38.47%); format: functional; settings: SW-620
# [30] = Cell cycle arrest in human SW620 cells assessed as accumulation at G2/M phase at 0.3125 uM after 24 hrs by propidium iodide staining based flow cytometry (reference value: 22.88%); format: functional; settings: SW-620
# [31] = Antitumor activity against human HCT116 cells xenografted in Balb/c athymic nude mouse assessed as tumor growth inhibition at 80 mg/kg, ip once in 2 days for 24 days measured every 2 days during compound treatment relative to control; format: functional; settings: HCT-116, ip, read-out: TGI; summary of the method: as §2
# [32] = Growth inhibition of human LO2 cells assessed as cell viability after 72 hrs by MTT assay; format: cell-based; settings: L02, 72 h; summary of the method: as §1
# [33] = system: MCF7; experiment: Growth inhibition of human MCF7 cells assessed as cell viability after 72 hrs by MTT assay; format: functional, cell-based; settings: MCF7, 72 h; summary of the method: as §1
# [34] = system: SW-620; experiment: Induction of apoptosis in human SW620 cells assessed as early apoptotic cells at 0.3125 uM after 24 hrs by Annexin V-FITC/propidium iodide staining based flow cytometry (reference value: 2.81%); format: functional
# [35] = system: CT26; experiment: Growth inhibition of mouse CT26 cells assessed as cell viability after 72 hrs by MTT assay; format: functional, cell-based; settings: CT26, 72 h; summary of the method: as §1
# [36] = system: A549; experiment: Growth inhibition of human A549 cells assessed as cell viability after 72 hrs by MTT assay; format: functional, cell-based; settings: A549, 72 h; summary of the method: as §1
# [37] = system: SW-620; experiment: Induction of apoptosis in human SW620 cells assessed as early apoptotic cells at 1.25 uM after 24 hrs by Annexin V-FITC/propidium iodide staining based flow cytometry (reference value: 2.81%); format: functional
# [38] = Cell cycle arrest in human SW620 cells assessed as accumulation at G2/M phase at 2.5 uM after 24 hrs by propidium iodide staining based flow cytometry (reference value: 22.88%); format: functional; settings: SW-620
# [39] = Cell cycle arrest in human SW620 cells assessed as accumulation at S phase at 0.625 uM after 24 hrs by propidium iodide staining based flow cytometry (reference value: 38.65%); format: functional; settings: SW-620
# [40] = system: SW-620; experiment: Induction of apoptosis in human SW620 cells assessed as late apoptotic cells at 5 uM after 24 hrs by Annexin V-FITC/propidium iodide staining based flow cytometry (reference value: 1.02%); format: functional
smiles,measurement,setting,value
Cc1ccccc1-n1c(=O)[nH]c2c(=O)oc3ccc(-c4cnc5ccccc5c4)cc3c21,pIC50,[1],< 4.40
same,pIC50,[2],< 4.40
same,pIC50,[3],< 4.40
O=c1oc2ccc(-c3cccnc3)cc2c2c1[nH]c(=O)n2-c1ccccc1,pIC50,[1],< 4.40
same,pIC50,[2],< 4.40
N#CCc1ccc(-n2c(=O)[nH]c3c(=O)oc4ccc(-c5ccc(O)cc5)cc4c32)cc1,pIC50,[1],4.53
same,pIC50,[2],4.51
same,pIC50,[3],4.52
O=c1oc2ccc(-c3ccc(O)cc3)cc2c2c1[nH]c(=O)n2-c1ccccc1,pIC50,[1],< 4.40
CN1c2c(c3cc(-c4cnc5ccccc5c4)ccc3oc2=O)N(c2ccc(C(C)(C)C#N)cc2)C1(C)OC(C)(C)C (centres undefined),Activity,[4],40.3%
same,inhibition,[5],Active
same,TGI,[6],Dose-dependent effect
same,Activity,[7],20.5%
same,Activity,[8],30.3%
same,Activity,[9],37.2%
same,Activity,[10],8.96%
same,Activity,[11],47.5%
same,Activity,[12],Dose-dependent effect
same,Activity,[13],8.59%
same,Activity,[14],35.2%
same,Activity,[15],16.78%
same,pIC50,[1],< 4.51
same,Activity,[16],38.8%
same,inhibition,[17],Active
same,Activity,[18],60%
same,Activity,[19],Dose-dependent effect
same,pIC50,[20],5.45
same,Activity,[21],22.8%
same,Activity,[22],31.33%
same,Activity,[23],9.09%
same,Activity,[24],36.6%
same,Activity,[25],9.44%
same,Activity,[26],Non-toxic
same,Activity,[27],8.43%
same,Activity,[28],9.68%
same,pIC50,[2],4.74
same,Activity,[29],43%
same,Activity,[30],26%
same,pIC50,[3],5.85
same,inhibition in vivo at 80 mg/kg,[31],53%
same,pIC50,[32],4.43
same,pIC50,[33],5.77
same,Activity,[34],6.75%
same,pIC50,[35],5.46
same,pIC50,[36],5.02
same,Activity,[37],16.76%
same,Activity,[38],15.3%
same,Activity,[39],36.9%
same,Activity,[40],11.57%
N#CCc1ccc(-n2c(=O)[nH]c3c(=O)oc4ccc(-c5ccncc5)cc4c32)cc1,pIC50,[1],4.44
same,pIC50,[2],4.43
same,pIC50,[3],4.43
O=c1oc2ccc(-c3ccccc3)cc2c2c1[nH]c(=O)n2-c1ccccc1,pIC50,[1],< 4.40
same,pIC50,[2],< 4.40
